Data taken from ChEMBL document CHEMBL3352420, “Discovery of 2-pyridylureas as glucokinase activators” (J Med Chem, 2014).
pEC50: −log10 of the molar value. ≈ marks a conversion by molar mass, not a printed value. One block for each compound: values may come before it.

Assays:
Hexokinase-4 [1] = target: T1, Hexokinase-4 (Homo sapiens, UniProt P35557); experiment: Activation of purified human glucokinase isoform 3 (13 to 466 aa) using 5 mM glucose by spectrophotometry in presence of NAD+ and glucose 6-phosphate dehydrogenase in presence of 4% HSA; conditions: read-out: EC50
T1 sequence (P35557 whole entry): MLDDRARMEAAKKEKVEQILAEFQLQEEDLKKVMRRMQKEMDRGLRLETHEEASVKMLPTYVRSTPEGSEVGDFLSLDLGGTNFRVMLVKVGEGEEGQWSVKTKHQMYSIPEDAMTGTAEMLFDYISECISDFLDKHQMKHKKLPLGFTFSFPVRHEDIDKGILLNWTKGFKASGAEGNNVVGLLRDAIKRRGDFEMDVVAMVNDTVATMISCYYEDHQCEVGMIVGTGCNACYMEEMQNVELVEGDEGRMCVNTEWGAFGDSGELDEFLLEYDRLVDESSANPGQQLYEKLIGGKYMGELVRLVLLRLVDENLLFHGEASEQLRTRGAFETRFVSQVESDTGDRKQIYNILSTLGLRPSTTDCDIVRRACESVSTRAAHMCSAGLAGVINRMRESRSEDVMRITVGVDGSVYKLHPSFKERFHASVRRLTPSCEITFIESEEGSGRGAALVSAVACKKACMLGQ

Hexokinase-4 [2] = target: T1, Hexokinase-4; experiment: Activation of purified human glucokinase isoform 3 (13 to 466 aa) using 5 mM glucose by spectrophotometry in presence of NAD+ and glucose 6-phosphate dehydrogenase
[3] = Extraction ratio in human liver microsomes at 1 uM up to 20 mins by LC-MS/MS analysis; format: ADME; conditions: read-out: ERH
[4] = Extraction ratio in mouse liver microsomes at 1 uM up to 20 mins by LC-MS/MS analysis; format: ADME; conditions: read-out: ERH
Mus musculus [5] = experiment: Antidiabetic activity in ob/ob mouse assessed as reduction in glucose excursion at 30 mg/kg, po bid for 14 days by oral glucose tolerance test; format: functional; parameters: scale not given: the % may be the effect or the level left
Method in brief: (§1)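 ob/ob mice dosed orally b.i.d. at 3, 30 and 100 mg/kg for 14 days. On day 14 an OGTT is run, with fasting blood glucose read at −0.5 h and glucose excursion as AUC reduction. Significance is taken at p < 0.05.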

[6] = Tmax in fed CD-1 mouse at 10 mg/kg, po as single dose; format: ADME, organism-based; parameters: dose 10 mg/kg, route oral; conditions: in vivo
Method in brief: (§2)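 Male CD-1 mice, fed, given a single 10 mg/kg oral dose as a suspension in aqueous 1% CMC/0.05% Tween 80 (w/v). Parameters are calculated from arithmetic mean plasma concentrations, n = 3 per time point.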

[7] = Extraction ratio in fed CD-1 mouse at 1 mg/kg, iv as single dose; format: ADME, organism-based; parameters: dose 1 mg/kg, route intravenous; conditions: in vivo, read-out: ERH
Method in brief: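 Male CD-1 mice, fed, given a single 1 mg/kg iv dose in 40% PEG400/20% EtOH/40% saline (v/v). Extraction ratio is calculated from clearance using a mouse hepatic blood flow of 90 mL min−1 kg−1. Plasma concentrations are arithmetic means, n = 3 per time point.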

[8] = AUClast in fed CD-1 mouse at 10 mg/kg, po as single dose; format: ADME, organism-based; parameters: time 0 - last, dose 10 mg/kg, route oral; conditions: plasma; method in brief: as §2
[9] = Clearance in fed CD-1 mouse at 1 mg/kg, iv as single dose; format: ADME, organism-based; parameters: dose 1 mg/kg, route intravenous; conditions: in vivo
Method in brief: (§3)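 Male CD-1 mice, fed, given a single 1 mg/kg iv dose as a solution in 40% PEG400/20% EtOH/40% saline (v/v). Parameters are calculated from arithmetic mean plasma concentrations, n = 3 per time point.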

[10] = Oral bioavailability in fed CD-1 mouse at 10 mg/kg as single dose; format: ADME, organism-based; conditions: in vivo; method in brief: as §2
[11] = Half life in fed CD-1 mouse at 1 mg/kg, iv as single dose; format: ADME, organism-based; parameters: dose 1 mg/kg, route intravenous; conditions: in vivo; method in brief: as §3
Mus musculus [12] = experiment: Antidiabetic activity in C57BL/6 mouse assessed as reduction in glucose AUC level at 30 mg/kg, po by oral glucose tolerance test relative to control; format: functional; parameters: scale not given: the % may be the effect or the level left
Method in brief: (§4)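 Dose–response oral glucose tolerance test in C57BL/6 mice at 3, 10 and 30 mg/kg po. Glucose AUC reduction is reported with p < 0.05 significance. Glucose min is the lowest glucose at the 2 h time point for any animal, n = 8.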

[13] = AUC (infinity) in fed CD-1 mouse at 10 mg/kg, po as single dose; format: ADME, organism-based; parameters: time infinity, dose 10 mg/kg, route oral; conditions: plasma; method in brief: as §2
Mus musculus [14] = experiment: Antidiabetic activity in ob/ob mouse assessed as reduction in fasting blood glucose at 3 mg/kg, po bid for 14 days by oral glucose tolerance test (reference value: 187.9 mg/dL); format: functional; conditions: dose 100 mg/kg, in the assay text read “at 100 mg/kg” for “at 3 mg/kg”; method in brief: as §1
[15] = Solubility of the compound at pH 7.4; format: physicochemical; conditions: buffer
Mus musculus [16] = experiment: Antidiabetic activity in C57BL/6 mouse assessed as reduction in glucose AUC level at 3 mg/kg, po by oral glucose tolerance test relative to control; format: functional; parameters: scale not given: the % may be the effect or the level left; method in brief: as §4
[17] = Solubility of the compound at pH 1.2; format: physicochemical; conditions: buffer
[18] = Cmax in fed CD-1 mouse at 10 mg/kg, po as single dose; format: ADME, organism-based; parameters: dose 10 mg/kg, route oral; conditions: in vivo; method in brief: as §2
[19] = Plasma protein binding in mouse; format: ADME; conditions: read-out: PPB (converted)
Mus musculus [20] = experiment: Antidiabetic activity in C57BL/6 mouse assessed as reduction in glucose AUC level at 10 mg/kg, po by oral glucose tolerance test relative to control; format: functional; parameters: scale not given: the % may be the effect or the level left; method in brief: as §4
[21] = AUC (infinity) in fed CD-1 mouse at 1 mg/kg, iv as single dose; format: ADME, organism-based; parameters: time infinity, dose 1 mg/kg, route intravenous; conditions: plasma; method in brief: as §3
[22] = AUClast in fed CD-1 mouse at 1 mg/kg, iv as single dose; format: ADME, organism-based; parameters: time 0 - last, dose 1 mg/kg, route intravenous; conditions: plasma; method in brief: as §3
[23] = Fraction unbound in human plasma; format: ADME, cell-free
[24] = Plasma concentration in C57BL/6 mouse at 30 mg/kg, po measured at 2.5 hrs; format: ADME, organism-based; parameters: dose 30 mg/kg, route oral
Method in brief: (§5)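 C57BL/6 mice in the OGTT study, dosed orally at 3, 10 or 30 mg/kg. Plasma concentrations are means at 2.5 h postdose, n = 8 per dose group.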

[25] = Plasma concentration in C57BL/6 mouse at 3 mg/kg, po measured at 2.5 hrs; format: ADME, organism-based; parameters: dose 3 mg/kg, route oral; method in brief: as §5
[26] = Plasma concentration in C57BL/6 mouse at 10 mg/kg, po measured at 2.5 hrs; format: ADME, organism-based; parameters: dose 10 mg/kg, route oral; method in brief: as §5
[27] = Solubility of the compound at pH 6.5; format: physicochemical; conditions: buffer
[28] = Permeability across pig LLC-PK cells; format: ADME, cell-based, Sus scrofa
[29] = Plasma protein binding in human; format: ADME, cell-free; conditions: read-out: PPB (converted)
[30] = Volume of distribution at steady state in fed CD-1 mouse at 1 mg/kg, iv as single dose; format: ADME, organism-based; parameters: dose 1 mg/kg, route intravenous; conditions: in vivo, read-out: Vdss; method in brief: as §3
Mus musculus [31] = experiment: Antidiabetic activity in ob/ob mouse assessed as reduction in glucose excursion at 3 mg/kg, po bid for 14 days by oral glucose tolerance test; format: functional; parameters: scale not given: the % may be the effect or the level left; method in brief: as §1
Mus musculus [32] = experiment: Antidiabetic activity in C57BL/6 mouse assessed as minimum glucose level at 30 mg/kg, po measured at 2 hrs by oral glucose tolerance test relative to control; format: functional; method in brief: as §4
Mus musculus [33] = experiment: Antidiabetic activity in ob/ob mouse assessed as reduction in glucose excursion at 100 mg/kg, po bid for 14 days by oral glucose tolerance test; format: functional; parameters: scale not given: the % may be the effect or the level left; method in brief: as §1

pEC50 (Hexokinase-4 [1]): 5.82 | pEC50 (Hexokinase-4 [2]): 6.76
SMILES: CCc1ncccc1Oc1cc(Sc2ccccn2)cnc1NC(=O)NCc1ccc(O)cc1

pEC50 (Hexokinase-4 [1]): 5.73 | hepatic extraction ratio at 20 min, 1 µM [3]: 0.37 | hepatic extraction ratio at 20 min, 1 µM [4]: 0.68 | pEC50 (Hexokinase-4 [2]): 6.58
SMILES: CNC(=O)Nc1ncc(Sc2ccccn2)cc1Oc1cccnc1C

pEC50 (Hexokinase-4 [1]): 6.33 | hepatic extraction ratio at 20 min, 1 µM [3]: 0.45 | hepatic extraction ratio at 20 min, 1 µM [4]: 0.83 | pEC50 (Hexokinase-4 [2]): 6.50
SMILES: CCn1nccc1Oc1cc(Sc2ccccn2)cnc1NC(=O)NC

pEC50 (Hexokinase-4 [1]): 6.46 | pEC50 (Hexokinase-4 [2]): 5.65
SMILES: CNC(=O)Nc1ncc(Sc2ccccn2)cc1Oc1c(C)n[nH]c1C

pEC50 (Hexokinase-4 [1]): 5.03 | pEC50 (Hexokinase-4 [2]): 5.51
SMILES: CNC(=O)Nc1ncc(SCc2ccccn2)cc1Oc1cccnc1C

pEC50 (Hexokinase-4 [1]): 5.93 | hepatic extraction ratio at 20 min, 1 µM [3]: 0.93 | hepatic extraction ratio at 20 min, 1 µM [4]: 0.93 | pEC50 (Hexokinase-4 [2]): 6.76
SMILES: CNC(=O)Nc1ncc(SCc2ccccc2)cc1Oc1cccnc1C

pEC50 (Hexokinase-4 [1]): 6.15 | hepatic extraction ratio at 20 min, 1 µM [3]: 0.15 | hepatic extraction ratio at 20 min, 1 µM [4]: 0.19 | pEC50 (Hexokinase-4 [2]): 6.26
SMILES: CNC(=O)Nc1ncc(SCCCO)cc1Oc1cccnc1C

Tmax [6]: 30 min | hepatic extraction ratio [7]: 0.239 | AUC(0-t) [8]: 5030 ng·h/mL | clearance [9]: 21.5 mL/min/kg | bioavailability [10]: 67.8% | half-life [11]: 160 min | AUC(0-inf) [13]: 5240 ng·h/mL | solubility [15]: 282 µg/mL (≈ 778 µM) | solubility [17]: > 1000 µg/mL | Cmax [18]: 2320 ng/mL | pEC50 (Hexokinase-4 [1]): 6.51 | fraction unbound [19]: 0.26 | AUC(0-inf) [21]: 773 ng·h/mL | AUC(0-t) [22]: 762 ng·h/mL | fraction unbound [23]: 0.4 | concentration at 2.5 h [24]: 633 ng/mL | concentration at 2.5 h [25]: 46 ng/mL | concentration at 2.5 h [26]: 178 ng/mL | solubility [27]: 45 µg/mL (≈ 124 µM) | permeability [28]: permeable | fraction unbound [29]: 0.38 | hepatic extraction ratio at 20 min, 1 µM [3]: 0.32 | Vd [30]: 1.98 L/kg | hepatic extraction ratio at 20 min, 1 µM [4]: 0.34 | pEC50 (Hexokinase-4 [2]): 6.74
SMILES: CNC(=O)Nc1ncc(SCCCOC)cc1Oc1cccnc1C
Activity (Mus musculus [5]): 33.3% | Activity (Mus musculus [12]): 30.8% | Activity (Mus musculus [14]): 125.9 mg/dL | Activity (Mus musculus [16]): 8% | Activity (Mus musculus [20]): 28.6% | Activity (Mus musculus [31]): 18.4% | Activity (Mus musculus [32]): 73 mg/dL | Activity (Mus musculus [33]): 30.8%

pEC50 (Hexokinase-4 [1]): 6.36 | hepatic extraction ratio at 20 min, 1 µM [3]: 0.48 | hepatic extraction ratio at 20 min, 1 µM [4]: 0.43 | pEC50 (Hexokinase-4 [2]): 6.50
SMILES: CNC(=O)Nc1ncc(SCC2CCOCC2)cc1Oc1cccnc1C

pEC50 (Hexokinase-4 [1]): 6.63 | hepatic extraction ratio at 20 min, 1 µM [3]: 0.47 | hepatic extraction ratio at 20 min, 1 µM [4]: 0.3 | pEC50 (Hexokinase-4 [2]): 6.47
SMILES: CNC(=O)Nc1ncc(SC2CCOCC2)cc1Oc1cccnc1C

pEC50 (Hexokinase-4 [1]): 6.26 | hepatic extraction ratio at 20 min, 1 µM [3]: 0.95 | hepatic extraction ratio at 20 min, 1 µM [4]: 0.9 | pEC50 (Hexokinase-4 [2]): 6.88
SMILES: CNC(=O)Nc1ncc(SC2CCN(C(=O)OC(C)(C)C)CC2)cc1Oc1cccnc1C

pEC50 (Hexokinase-4 [1]): 6.71 | hepatic extraction ratio at 20 min, 1 µM [3]: 0.44 | hepatic extraction ratio at 20 min, 1 µM [4]: 0.33 | pEC50 (Hexokinase-4 [2]): 6.95
SMILES: CNC(=O)Nc1ncc(SC2CCN(C(C)=O)CC2)cc1Oc1cccnc1C

pEC50 (Hexokinase-4 [1]): 6.61 | hepatic extraction ratio at 20 min, 1 µM [3]: 0.5 | hepatic extraction ratio at 20 min, 1 µM [4]: 0.32 | pEC50 (Hexokinase-4 [2]): 6.71
SMILES: CNC(=O)Nc1ncc(SC2CCN(S(C)(=O)=O)CC2)cc1Oc1cccnc1C
